Source: ChEMBL document CHEMBL1136717, “Trypanocidal activity of conformationally restricted pentamidine congeners” (J Med Chem, 2003)
The source made the active and inactive calls. The rule behind the calls is not given here.

Legend:
Nucleic Acid = test: DNA binding affinity using poly(dA-dT).; type: nucleic-acid assay
Summary of the method: (§1)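 Thermal denaturation of calf thymus DNA or poly(dA-dT) at a 1:5 compound to base pair ratio. Binding affinity is reported as ΔTm, the shift in the midpoint (Tm) of the melting curve.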

[1] = system: Trypanosoma brucei rhodesiense; test: In vitro inhibitory concentration against mouse infected with Trypanosoma brucei rhodesiense (KETRI 269)
Trypanosoma brucei [2] = test: In vitro inhibitory concentration against mice infected with Trypanosoma brucei pentamidine-sensitive strain (EATRO Lab 110).; type: functional, organism-based
Trypanosoma brucei [3] = test: In vitro inhibitory concentration against mice infected with Trypanosoma brucei rhodesiense (KETRI 243).; type: functional, organism-based
Trypanosoma brucei [4] = test: In vitro inhibitory concentration against mouse infected with Trypanosoma brucei rhodesiense (kETRI 243As-10-3); type: functional, organism-based
Calf thymus DNA = test: DNA binding affinity using calf thymus DNA.; type: nucleic-acid assay; settings: Bos taurus; summary of the method: as §1
Mus musculus [5] = test: Ratio of number of cured to that of total after intraperitoneal administration (1.0 mg/kg) once a day for 3 days in mouse infected with Trypanosoma brucei (EATRO Lab 110); (0/3 of animals were cured); type: functional, organism-based
Mus musculus [6] = test: Ratio of number of cured to that of total after intraperitoneal administration (5.0 mg/kg) once a day for 3 days in mouse infected with Trypanosoma brucei (EATRO Lab 110); (3/3 of animals were cured); type: functional, organism-based
Mus musculus [7] = test: Ratio of number of cured to that of total after intraperitoneal administration (10.0 mg/kg) once a day for 3 days in mouse infected with Trypanosoma brucei (EATRO Lab 110); (3/3 of animals were cured); type: functional, organism-based
Mus musculus [8] = test: Ratio of number of cured to that of total after intraperitoneal administration (2.5 mg/kg) once a day for 3 days in mouse infected with Trypanosoma brucei (EATRO Lab 110); (3/3 of animals were cured); type: functional, organism-based
Trypanosoma brucei [9] = test: Mean survival dose (1.0 mg/kg) after intraperitoneal administration once a day for 3 days in mouse infected with Trypanosoma brucei (EATRO Lab 110); type: functional
Summary of the method: (§2)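 Female Swiss-Webster mice (20 g) infected ip with 2.5×10^5 trypanosomes from rat blood; treatment began 24 h later. Drug dissolved in distilled water, given ip once daily for 3 days, three mice per dose. Tail blood smears checked weekly. MSD is the mean survival of mice dying of infection, excluding cures. Cure means survival >30 days beyond the last control death with a clear smear.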

Mus musculus [10] = test: Ratio of number of cured to that of total after intraperitoneal administration (25 mg/kg) once a day for 3 days in mouse infected with Trypanosoma brucei (EATRO Lab 110); (0/3 of animals were cured); type: functional, organism-based
Trypanosoma brucei [11] = test: Mean survival dose (25.0 mg/kg) after intraperitoneal administration once a day for 3 days in mouse infected with Trypanosoma brucei (EATRO Lab 110); Compound was toxic.; type: functional; summary of the method: as §2
Mus musculus [12] = test: Ratio of number of cured to that of total after intraperitoneal administration (5.0 mg/kg) once a day for 3 days in mouse infected with Trypanosoma brucei (EATRO Lab 110); (2/3 of animals were cured); type: functional, organism-based
Trypanosoma brucei [13] = test: Mean survival dose (2.5 mg/kg) after intraperitoneal administration once a day for 3 days in mouse infected with Trypanosoma brucei (EATRO Lab 110); type: functional; summary of the method: as §2
Trypanosoma brucei [14] = test: Mean survival dose (5.0 mg/kg) after intraperitoneal administration once a day for 3 days in mouse infected with Trypanosoma brucei (EATRO Lab 110); type: functional; summary of the method: as §2
Mus musculus [15] = test: Ratio of number of cured to that of total after intraperitoneal administration (2.5 mg/kg) once a day for 3 days in mouse infected with Trypanosoma brucei (EATRO Lab 110); (1/3 of animals were cured); type: functional, organism-based
Mus musculus [16] = test: Ratio of number of cured to that of total after intraperitoneal administration (1.0 mg/kg) once a day for 3 days in mouse infected with Trypanosoma brucei (EATRO Lab 110);(0/3 of animals were cured); type: functional, organism-based
Mus musculus [17] = test: Ratio of number of cured to that of total after intraperitoneal administration (25 mg/kg) once a day for 3 days in mouse infected with Trypanosoma brucei (EATRO Lab 110); (3/3 of animals were cured); type: functional, organism-based
Mus musculus [18] = test: Ratio of number of cured to that of total after intraperitoneal administration (10.0 mg/kg) once a day for 3 days in mouse infected with Trypanosoma brucei (EATRO Lab 110); (1/3 of animals were cured); type: functional, organism-based
Trypanosoma brucei [19] = test: Mean survival dose (10.0 mg/kg) after intraperitoneal administration once a day for 3 days in mouse infected with Trypanosoma brucei (EATRO Lab 110); type: functional; summary of the method: as §2
Mus musculus [20] = test: Ratio of number of cured to that of total after intraperitoneal administration (25 mg/kg) once a day for 3 days in mouse infected with Trypanosoma brucei (EATRO Lab 110);(3/3 of animals were cured); type: functional, organism-based
Mus musculus [21] = test: Ratio of number of cured to that of total after intraperitoneal administration (5.0 mg/kg) once a day for 3 days in mouse infected with Trypanosoma brucei (EATRO Lab 110); (0/3 of animals were cured); type: functional, organism-based
Mus musculus [22] = test: Ratio of number of cured to that of total after intraperitoneal administration (2.5 mg/kg) once a day for 3 days in mouse infected with Trypanosoma brucei (EATRO Lab 110); (0/3 of animals were cured); type: functional, organism-based

Row | DNA binding (Nucleic Acid) | IC50 [1] | IC50 (Trypanosoma brucei [2]) | IC50 (Trypanosoma brucei [3]) | IC50 (Trypanosoma brucei [4]) | DNA binding (Calf thymus DNA) | Compound | further results
1 | 15.5 °C | 88 nM | 71 nM | 84 nM | 84 nM | 12 °C | C(=C1\CCCN(c2ccc(C3=NCCN3)cc2)C1)/c1ccc(C2=NCCN2)cc1 | –
2 | 20.6 °C | 3.2 nM | 0.8 nM | 3.1 nM | 5 nM | 11.1 °C | N=C(N)c1ccc(OCCCCCOc2ccc(C(=N)N)cc2)cc1 [PENTAMIDINE] | –
3 | 20 °C | – | > 1000 nM | 900 nM | 125 nM | 13.8 °C | CC(C)/N=C(\N)c1ccc(N2CCCN(c3ccc(/C(N)=N/C(C)C)cc3)CC2)cc1 | –
4 | 23.6 °C | – | 870 nM | 810 nM | 850 nM | 15.3 °C | N=C(NC1CC1)c1ccc(N2CCCN(c3ccc(C(=N)NC4CC4)cc3)CC2)cc1 | –
5 | 14.7 °C | – | > 1000 nM | > 1000 nM | > 1000 nM | 11.1 °C | N=C(NCCO)c1ccc(N2CCCN(c3ccc(/C(N)=N/CCO)cc3)CC2)cc1 | –
6 | 33.9 °C | 155 nM | 169 nM | 185 nM | 88 nM | 21 °C | c1cc(C2=NCCN2)ccc1CC1CCN(c2ccc(C3=NCCN3)cc2)CC1 | –
7 | 19.4 °C | 265 nM | 540 nM | 465 nM | 90 nM | 17 °C | C(=C1CCN(Cc2ccc(C3=NCCN3)cc2)CC1)c1ccc(C2=NCCN2)cc1 | –
8 | 9.6 °C | > 1000 nM | > 1000 nM | 440 nM | 810 nM | 6 °C | O=C(Nc1ccc(C2=NCCN2)cc1)C1C[C@H]1C(=O)Nc1ccc(C2=NCCN2)cc1 (stereo not given in full) | –
9 | 13.3 °C | – | 180 nM | 79 nM | 78 nM | 11.8 °C | CCCCNC(=N)c1ccc(N2CCCN(c3ccc(C(=N)NCCCC)cc3)CC2)cc1 | –
10 | 7.4 °C | – | > 1000 nM | > 1000 nM | > 1000 nM | 4.1 °C | CC(C)(C)/N=C(\N)c1ccc(N2CCCN(c3ccc(/C(N)=N/C(C)(C)C)cc3)CC2)cc1 | –
11 | 14.1 °C | 15 nM | 86 nM | 85 nM | 79 nM | 9.9 °C | c1cc(C2=NCCN2)ccc1CC1CCCN(c2ccc(C3=NCCN3)cc2)C1 (stereo not given) | –
12 | 20.3 °C | 15.5 nM | 9.4 nM | 45 nM | 0.17 nM | 11.1 °C | N=C(N)c1ccc(OC[C@@H]2C[C@H]2COc2ccc(C(=N)N)cc2)cc1 | –
13 | 15.9 °C | > 1000 nM | > 1000 nM | > 1000 nM | > 1000 nM | 7.1 °C | N=C(N)c1ccc(NC(=O)c2cccc(C(=O)Nc3ccc(C(=N)N)cc3)n2)cc1 | –

Row | Compound | DNA binding (Nucleic Acid) | IC50 [1] | IC50 (Trypanosoma brucei [2]) | IC50 (Trypanosoma brucei [3]) | IC50 (Trypanosoma brucei [4]) | DNA binding (Calf thymus DNA) | further results
14 | c1cc(N2CCN(c3ccc(C4=NCCN4)cc3)CC2)ccc1C1=NCCN1 | 19.4 °C | 13 nM | 18.5 nM | 13.5 nM | 100 nM | 15 °C | Ratio (Mus musculus [5]): inactive; Ratio (Mus musculus [6]): Active; Ratio (Mus musculus [7]): Active; Ratio (Mus musculus [8]): Active; MSD (Trypanosoma brucei [9]): 10.3 days; Ratio (Mus musculus [10]): inactive; MSD (Trypanosoma brucei [11]): 19.7 days
15 | N=C(N)c1ccc(N2CCCN(c3ccc(C(=N)N)cc3)CC2)cc1 | 23.1 °C | 7.1 nM | 2.15 nM | 2.71 nM | 3.3 nM | 15 °C | Ratio (Mus musculus [12]): Partially active; MSD (Trypanosoma brucei [13]): 16.5 days; MSD (Trypanosoma brucei [14]): 12 days; Ratio (Mus musculus [7]): Active; MSD (Trypanosoma brucei [9]): 8.3 days; Ratio (Mus musculus [15]): Partially active; Ratio (Mus musculus [16]): inactive; Ratio (Mus musculus [17]): Active
16 | c1cc(N2CCCN(c3ccc(C4=NCCN4)cc3)CC2)ccc1C1=NCCN1 | 24 °C | 155 nM | 27.5 nM | 52 nM | 23 nM | 15 °C | Ratio (Mus musculus [18]): Partially active; Ratio (Mus musculus [5]): inactive; MSD (Trypanosoma brucei [13]): 4.3 days; MSD (Trypanosoma brucei [19]): 14 days; MSD (Trypanosoma brucei [14]): 7.7 days; Ratio (Mus musculus [20]): Active; Ratio (Mus musculus [21]): inactive; Ratio (Mus musculus [22]): inactive; MSD (Trypanosoma brucei [9]): 4.7 days
